The text below walks through data of ChEMBL document CHEMBL3102768, “Synthesis, biological evaluation and SAR of 3-benzoates of ingenol for treatment of actinic keratosis and non-melanoma skin cancer” (Bioorg Med Chem Lett, 2014).

The target of series [1] is Protein kinase C delta type (Homo sapiens, UniProt Q05655). The experiment in a line: Activation of PKCdelta (unknown origin) after 40 mins. The essentials:
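In vitro PKCδ phosphorylation of a PKC peptide substrate, with 0.05 mg/mL phosphatidylserine and no diacylglycerol. Compounds were tested as a twelve-point semilog dilution series starting at 10 µM. The reaction was started with ATP and run 40 min at room temperature.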

Series [2] relates to Keratinocyte. The experiment in a line: Induction of proimflammatory activity in human primary epidermal keratinocytes assessed as IL-8 release after 6 hrs relative to ingenol 3-angelate. Format: functional. The method in brief:
(§1)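 Adult log-phase primary epidermal keratinocytes were seeded at 10,000 cells/well. Cells were incubated with titrated compound for 6 h at 37 °C in 5% CO2. Secreted IL8 was measured by Meso Scale 4-spot cytokine plates or by HTRF. EC50 and Emax were referenced to the maximal response of ingenol 3-angelate.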

The test system of series [3] is Keratinocyte. Kind of series: Induction of proimflammatory activity in human primary epidermal keratinocytes assessed as IL-8 release after 6 hrs. The series is classed as functional, cell-based. The method in brief:
as §1

The test system of series [4] is Keratinocyte. The experiment in a line: Induction of proimflammatory activity in human primary epidermal keratinocytes assessed as TNFalpha release after 6 hrs relative to ingenol 3-angelate. Format: functional. The method in brief:
(§2)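 Adult log-phase primary epidermal keratinocytes were seeded at 10,000 cells/well. Cells were incubated with titrated compound for 6 h at 37 °C in 5% CO2. Secreted TNFα was measured by Meso Scale 4-spot cytokine plates. EC50 and Emax were referenced to the maximal response of ingenol 3-angelate.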

Series [5] deals with Keratinocyte. The experiment in a line: Induction of proimflammatory activity in human primary epidermal keratinocytes assessed as TNFalpha release after 6 hrs. Format: functional, cell-based. The method in brief:
as §2

Series [6] is described as follows: Immunostimulatory activity in polymorphonuclear leukocytes (unknown origin) assessed as induction of oxidative burst after 40 mins by fluorescence assay relative to ingenol 3-angelate. Format: functional. The essentials: (§3)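 PMN were isolated from fresh buffy coats. Cells were incubated 40 min at ambient temperature with titrated compound (top concentration 10 µM) pre-mixed with hydroethidine. Respiratory burst was read as fluorescence at ex 485/em 579 nm. EC50 is the concentration giving 50% of the maximum effect of ingenol 3-angelate; Emax is the maximal response relative to it.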

A short description of series [7]: Immunostimulatory activity in polymorphonuclear leukocytes (unknown origin) assessed as induction of oxidative burst after 40 mins by fluorescence assay. The series is classed as functional, cell-based. The method in brief: as §3
The nature of series [8]: Chemical stability of the compound in aqueous buffer with less than 30% organic solvent assessed as compound recovery at pH 7.4 measured over 16 hrs by HPLC analysis. The note with it: read-out: Drug recovery. The series is classed as physicochemical. The method in brief:
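A DMSO stock was diluted into pre-heated (37 °C) aqueous buffer pH 7.4 to ≤30% v/v organic content. The solution was held at 37 °C in the HPLC autosampler and injected within 5 min, then repeatedly over 16 h. Recovery was taken from the decrease in compound peak area, with UV detection normally at 270 nm.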

A further series concerns HeLa. The experiment in a line: Induction of necrosis in human HeLa cells assessed as remaining metabolic activity after 30 mins by resazurin dye-based assay. Format: functional. The settings on record: 0.5 h, read-out: LC50 (the source's name). The method in brief: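 HeLa cells were exposed to increasing concentrations up to 400 µM for 30 min at 37 °C. Metabolic activity was then measured with a resazurin-based dye (PrestoBlue). LC50 is the concentration giving 50% loss of metabolic activity.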

Some results are limits rather than exact numbers.

Protein kinase C delta type, sequence (Q05655 whole entry): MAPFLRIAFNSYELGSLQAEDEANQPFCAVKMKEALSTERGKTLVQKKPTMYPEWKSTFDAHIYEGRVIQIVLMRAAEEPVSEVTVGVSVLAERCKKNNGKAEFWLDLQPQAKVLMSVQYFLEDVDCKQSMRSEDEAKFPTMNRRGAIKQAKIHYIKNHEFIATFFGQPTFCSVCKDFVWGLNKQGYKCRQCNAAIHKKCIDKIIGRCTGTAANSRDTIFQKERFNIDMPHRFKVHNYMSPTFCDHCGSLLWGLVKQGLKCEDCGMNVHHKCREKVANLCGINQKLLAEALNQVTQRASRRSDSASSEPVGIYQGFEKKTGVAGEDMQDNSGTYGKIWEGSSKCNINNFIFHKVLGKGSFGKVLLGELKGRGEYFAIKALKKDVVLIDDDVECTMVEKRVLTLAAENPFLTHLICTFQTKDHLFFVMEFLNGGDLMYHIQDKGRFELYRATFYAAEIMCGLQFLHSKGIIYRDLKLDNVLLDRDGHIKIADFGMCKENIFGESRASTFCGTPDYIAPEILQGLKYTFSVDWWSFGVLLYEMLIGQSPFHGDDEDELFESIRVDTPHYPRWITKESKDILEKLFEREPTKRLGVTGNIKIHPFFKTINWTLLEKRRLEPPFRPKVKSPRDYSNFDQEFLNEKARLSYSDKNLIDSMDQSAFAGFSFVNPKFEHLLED

Take `CC(=O)Nc1cccc(C)c1C(=O)O[C@H]1C(C)=C[C@]23C(=O)[C@@H](C=C(CO)[C@@H](O)[C@]12O)[C@H]1[C@@H](C[C@H]3C)C1(C)C`: the EC50 is 988 nM in series [1], 534 nM with Keratinocyte [3], 632 nM with Keratinocyte [5] and 538 nM in series [7]. Further, the Emax in the series on Keratinocyte [2] came out at 92%; in the series on Keratinocyte [4], 92%; in series [6], 113%. Also, the remaining at 16 h in series [8] came out at 82%.

For the compound `CC1=C[C@]23C(=O)[C@@H](C=C(CO)[C@@H](O)[C@]2(O)[C@H]1OCc1ccccc1)[C@H]1[C@@H](C[C@H]3C)C1(C)C`, the EC50 in series [1] is > 10000 nM; in the series with Keratinocyte [3], 4520 nM; in [7] it was 4540 nM. Also, the CC50 with HeLa was 378000 nM. For the same compound, the Emax in the series with Keratinocyte [2] came out at 58%. Moreover, the remaining at 16 h in series [8] was > 95%.

For `CC1=C[C@]23C(=O)[C@@H](C=C(CO)[C@@H](O)[C@]2(O)[C@H]1OC(=O)c1ccccc1Br)[C@H]1[C@@H](C[C@H]3C)C1(C)C`, the EC50 in series [1] worked out at 3.8 nM; in the series on Keratinocyte [3], 2.3 nM; in the series on Keratinocyte [5], 8.2 nM; in [7], 4.3 nM. Besides, the CC50 in the series on HeLa amounted to 141000 nM. In addition, the values for the Emax (in the series with Keratinocyte [2]; in the series on Keratinocyte [4]; in [6]) were 93%, 96% and 99%, respectively. Further, the remaining at 16 h in series [8] stood at 44%.

`COc1ccccc1C(=O)O[C@H]1C(C)=C[C@]23C(=O)[C@@H](C=C(CO)[C@@H](O)[C@]12O)[C@H]1[C@@H](C[C@H]3C)C1(C)C`: the EC50 is 25.7 nM in [1], 42 nM in the series with Keratinocyte [3], 38 nM in the series on Keratinocyte [5] and 6.8 nM in [7]. Also, in the series with HeLa, the CC50 turned out to be 220000 nM. Besides, the Emax is 100% in the series with Keratinocyte [2], 100% in the series on Keratinocyte [4] and 107% in series [6]. In series [8], the remaining at 16 h came to 70%.

`CC1=C[C@]23C(=O)[C@@H](C=C(CO)[C@@H](O)[C@]2(O)[C@H]1OC(=O)c1ccccc1-c1ccccc1)[C@H]1[C@@H](C[C@H]3C)C1(C)C`: the EC50 in [1] was found to be 3.3 nM; in the series on Keratinocyte [3] it was 1.5 nM; in the series with Keratinocyte [5], 1.6 nM; in series [7], 16 nM. The CC50 in the series on HeLa came out at 77000 nM. In addition, the results for the Emax (in the series with Keratinocyte [2]; in the series on Keratinocyte [4]; in [6]) were 87%, 91% and 105%, respectively. Further, the remaining at 16 h in series [8] was found to be 77%.

Regarding `CC1=C[C@]23C(=O)[C@@H](C=C(CO)[C@@H](O)[C@]2(O)[C@H]1OC(=O)c1ccccc1Oc1ccccc1)[C@H]1[C@@H](C[C@H]3C)C1(C)C`, the EC50 amounted to 13.1 nM in series [1], 1.1 nM with Keratinocyte [3], 1.4 nM in the series with Keratinocyte [5] and 9.4 nM in series [7]. In the series with HeLa, the CC50 came to 83000 nM. The Emax stood at 87% in the series on Keratinocyte [2], 86% in the series on Keratinocyte [4] and 98% in [6]. In series [8], the remaining at 16 h turned out to be 80%.

Take `CC1=C[C@]23C(=O)[C@@H](C=C(CO)[C@@H](O)[C@]2(O)[C@H]1OC(=O)c1ccccc1Nc1ccccc1)[C@H]1[C@@H](C[C@H]3C)C1(C)C`: the concentration for a half-maximal effect (EC50) was determined as 4.2 nM in [1], 3.7 nM in the series on Keratinocyte [3], 5 nM with Keratinocyte [5] and 11 nM in series [7]. Besides, in the series with HeLa, the CC50 stood at 307000 nM. Moreover, the values for the Emax (with Keratinocyte [2]; with Keratinocyte [4]; in series [6]) were 103%, 120% and 129%, respectively. The remaining at 16 h in series [8] is 58%.

For the compound `CNc1ccccc1C(=O)O[C@H]1C(C)=C[C@]23C(=O)[C@@H](C=C(CO)[C@@H](O)[C@]12O)[C@H]1[C@@H](C[C@H]3C)C1(C)C`, the EC50 in series [1] was 2.5 nM; in the series with Keratinocyte [3], 0.79 nM; in the series with Keratinocyte [5], 1 nM; in series [7], 6.7 nM. Besides, the CC50 with HeLa came to 95000 nM. Further, the Emax is 99% in the series on Keratinocyte [2], 134% in the series on Keratinocyte [4] and 113% in series [6]. Further, in [8], the remaining at 16 h worked out at 68%.

`CC1=C[C@]23C(=O)[C@@H](C=C(CO)[C@@H](O)[C@]2(O)[C@H]1OC(=O)c1c(C)cccc1C)[C@H]1[C@@H](C[C@H]3C)C1(C)C`: the EC50 in series [1] came out at 10.8 nM; with Keratinocyte [3] it was 62 nM; in the series on Keratinocyte [5] it was 83 nM; in [7], 13 nM. In the series on HeLa, the CC50 came to 97000 nM. Besides, the Emax with Keratinocyte [2] turned out to be 66%; with Keratinocyte [4], 61%; in series [6], 123%. In addition, the remaining at 16 h in [8] was > 95%.

`COc1cccc(OC)c1C(=O)O[C@H]1C(C)=C[C@]23C(=O)[C@@H](C=C(CO)[C@@H](O)[C@]12O)[C@H]1[C@@H](C[C@H]3C)C1(C)C`: the half-maximal effective concentration (EC50) in series [1] amounted to 156 nM; with Keratinocyte [3], 44 nM; in the series on Keratinocyte [5], 57 nM; in [7] it was 84 nM. In addition, the CC50 in the series with HeLa came to 400000 nM. Further, the maximum response (Emax) in the series with Keratinocyte [2] was 107%; in the series on Keratinocyte [4] it was 113%; in series [6] it was 116%. For the same compound, the remaining at 16 h in series [8] was > 95%.

Take `CC1=C[C@]23C(=O)[C@@H](C=C(CO)[C@@H](O)[C@]2(O)[C@H]1OC(=O)c1c(Cl)cccc1Cl)[C@H]1[C@@H](C[C@H]3C)C1(C)C`: the EC50 stood at 19.8 nM in series [1], 113 nM in the series on Keratinocyte [3], 278 nM in the series with Keratinocyte [5] and 21 nM in series [7]. Further, in the series on HeLa, the CC50 came out at 59000 nM. In addition, the Emax with Keratinocyte [2] was found to be 45%; with Keratinocyte [4] it was 42%; in [6], 123%. In [8], the remaining at 16 h is > 95%.

With `CC1=C[C@]23C(=O)[C@@H](C=C(CO)[C@@H](O)[C@]2(O)[C@H]1OC(=O)c1c(C)cccc1N)[C@H]1[C@@H](C[C@H]3C)C1(C)C`, the EC50 in series [1] turned out to be 8 nM; in the series on Keratinocyte [3] it was 8.2 nM; in the series on Keratinocyte [5], 12 nM; in series [7] it was 8.6 nM. For the same compound, the CC50 with HeLa is 146000 nM. Moreover, the Emax in the series with Keratinocyte [2] was determined as 118%; in the series on Keratinocyte [4], 108%; in series [6] it was 117%. In addition, in [8], the remaining at 16 h is > 95%.

`CC1=C[C@]23C(=O)[C@@H](C=C(CO)[C@@H](O)[C@]2(O)[C@H]1OC(=O)c1c(C)cccc1O)[C@H]1[C@@H](C[C@H]3C)C1(C)C`: the concentration for a half-maximal effect (EC50) was 13.4 nM in [1], 71 nM in the series on Keratinocyte [3], 98 nM with Keratinocyte [5] and 9.4 nM in [7]. Moreover, the CC50 in the series with HeLa was determined as 199000 nM. Besides, the Emax stood at 105% with Keratinocyte [2], 156% in the series on Keratinocyte [4] and 125% in [6]. In series [8], the remaining at 16 h was > 95%.

The EC50 is the concentration that produces a half-maximal response. The Emax is the size of the effect at its maximum, as opposed to the concentration needed.
